Rows were chosen to be rich in hits. Some 3.7% of all compounds tested hit in one or more screens of this group.
KCNK3 inh – human KCNK3 channel inhibition, primary screen | CHO-KCNK3 thallium flux, FluxOR fluorescence; stronger effect = lower value | O14649 | 0.84% of 340,000 active | B-score at 10 µM | AID 602410;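 active means B-score under library mean minus 4 SD, starting fluorescence ratio at most library mean plus 5 SD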;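 further: more negative B-score means stronger inhibition of thallium flux through KCNK3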
Target sequence (O14649 whole entry, looked up): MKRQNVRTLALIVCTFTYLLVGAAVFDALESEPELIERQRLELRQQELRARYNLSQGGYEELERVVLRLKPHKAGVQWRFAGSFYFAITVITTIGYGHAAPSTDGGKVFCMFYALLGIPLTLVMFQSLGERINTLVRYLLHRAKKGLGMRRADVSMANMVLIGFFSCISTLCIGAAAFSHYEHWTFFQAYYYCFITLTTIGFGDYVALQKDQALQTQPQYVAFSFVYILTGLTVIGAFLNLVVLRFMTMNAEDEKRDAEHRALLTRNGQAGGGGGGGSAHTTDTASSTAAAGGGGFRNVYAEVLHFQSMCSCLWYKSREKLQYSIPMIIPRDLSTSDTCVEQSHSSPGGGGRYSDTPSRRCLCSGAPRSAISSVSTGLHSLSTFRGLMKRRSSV
KCNQ1 inh – inhibitors of human KCNQ1 potassium channel | B-score at 10 µM | 1.3% of 310,000 active | CHO-K1 KCNQ1, FluxOR thallium flux fluorescence; stronger effect = higher value;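 active means compounds whose thallium flux B-score, printed positive for inhibition, exceeds three library SD while starting fluorescence stays within three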;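 further: channel opened by potassium depolarization with thallium stimulus after 20 min compound exposure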
KCNK9 block – blocks the human KCNK9 two-pore domain potassium channel; 1.2% of 310,000 active; AID 488922; HEK293 KCNK9, FluxOR thallium flux fluorescence; stronger effect = lower value; B-score at 10 µM; Q9NPC2;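 active means ratio B-score over 3 SD below the library mean, with starting fluorescence within 5 SD of its mean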;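 further: negative B-score means less thallium flux so channel inhibition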
hERG rescue – compounds protecting human hERG from proarrhythmic drug block. Q12809. CHO-hERG, FluxOR thallium flux, dofetilide IC70 present. activation (rescue from dofetilide block), less the hit threshold, % at 10 µM. 0.51% of 310,000 active;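 active means activation above the mean of controls blocked by dofetilide plus 5 SD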;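 further: thallium influx through hERG after potassium depolarization seen as dye fluorescence rise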
Kir21 inh – Kir2.1 (mouse) channel inhibition | HEK293-Kir2.1, FluxOR thallium flux fluorescence; stronger effect = lower value | B-score at 10 µM | 0.85% of 310,000 active;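 active means fluorescence ratio B-score at or below minus 3 SD of library scores, with starting-brightness B-score within 2 SD, cut at about -4.2 in these data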;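 further: channel flux triggered by added potassium and thallium sulfate stimulus; B-score of peak minus minimum fluorescence over baseline after thallium stimulus; more negative B-score means stronger Kir2.1 block with less thallium influx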
KCNQ1 pot – potentiates or activates the human KCNQ1 potassium channel; B-score at 10 µM; P51787; CHO-K1 KCNQ1, thallium flux FluxOR fluorescence; stronger effect = higher value; 0.35% of 310,000 active;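 active means fluorescence ratio B-score, a plate-corrected score, at least three library SD, with initial intensity B-score within 5 SD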
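Doses: Single concentration per compound, DMSO matched to controls | Test system: KCNQ1-transfected CHO-K1 cells | Timing: 90 min dye loading and 20 min compound exposure, both at room temperature | Measured by: Kinetic FluxOR thallium fluorescence, 10-s 1-Hz baseline, 110-s post-stimulus read | Medium: Assay buffer with matched DMSO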
Numbers without * were called inactive.

`Cc1ccc(S(=O)(=O)N2CCC[C@H]2C(=O)OCC(=O)N2CCc3ccccc32)cc1` gave KCNK3 inh inactive.
Screening CC(=O)n1cc(C(C[N+](=O)[O-])SCCN)c2ccccc21 (centres undefined) returned KCNK3 inh inactive, KCNQ1 inh inactive, KCNK9 block inactive, hERG rescue -13, Kir21 inh -13* and KCNQ1 pot inactive.
Screening Cc1sc2ncnc(SCC(=O)c3ccc(O)cc3O)c2c1C returned KCNK3 inh inactive, KCNQ1 inh inactive, KCNK9 block inactive, hERG rescue 1, Kir21 inh 0.55 and KCNQ1 pot 8*.
Screening Cc1ccc(C)c(Cn2nnc3c(=O)[nH]c(C4CCCN(S(=O)(=O)Cc5ccccc5)C4)nc32)c1 (centres undefined) returned KCNK3 inh inactive, KCNQ1 inh inactive, KCNK9 block inactive, hERG rescue -8, Kir21 inh 0.91 and KCNQ1 pot inactive.
`CCOC(=O)c1cc(C)sc1NC(=O)CN1CCN(C(=O)c2ccco2)CC1` gave KCNK3 inh inactive, KCNQ1 inh inactive, KCNK9 block inactive, hERG rescue -4, Kir21 inh -0.17 and KCNQ1 pot 9*.
Screening COc1ccc(S(=O)(=O)N2CCc3ccccc3C2)cc1OC returned KCNK3 inh inactive, KCNQ1 inh inactive, KCNK9 block inactive, hERG rescue -12, Kir21 inh -4.2* and KCNQ1 pot inactive.
Cc1ccc(Nc2nc(N)c3ccccc3n2)cc1Cl was read as KCNK3 inh inactive, KCNQ1 inh inactive, KCNK9 block inactive, hERG rescue -21, Kir21 inh -13* and KCNQ1 pot inactive.
`Cc1nn(-c2ccccc2)c(Cl)c1/C=N/NC(=O)c1ccc(CNc2ccccc2)o1` gave KCNK3 inh inactive, KCNQ1 inh inactive, KCNK9 block inactive, hERG rescue -9, Kir21 inh -0.2 and KCNQ1 pot inactive.
For COc1ccc(NC(=O)c2cccc(NC(=O)c3ccccc3)c2)c(OC)c1 the results were KCNK3 inh inactive, KCNQ1 inh inactive, KCNK9 block inactive, hERG rescue 0, Kir21 inh -0.74 and KCNQ1 pot inactive.
For c1cc2c(cc1Nc1nc(-c3ccc4c(c3)OCO4)cs1)OCCO2 the results were KCNK3 inh inactive, KCNQ1 inh inactive, KCNK9 block inactive, hERG rescue -13, Kir21 inh 0.1 and KCNQ1 pot inactive.
For CC(NS(=O)(=O)c1ccccc1)C(c1cccs1)N1CCN(c2ccccc2)CC1 (centres undefined) the results were KCNK3 inh inactive, KCNQ1 inh inactive, KCNK9 block inactive, hERG rescue -5, Kir21 inh 0.09 and KCNQ1 pot inactive.
For CC(=O)c1cccc(NCC(=O)Nc2cccc(S(=O)(=O)N3CCCCC3)c2)c1 the results were KCNK3 inh inactive, KCNQ1 inh inactive, KCNK9 block inactive, hERG rescue -14, Kir21 inh 1.1 and KCNQ1 pot inactive.
CC(C)C[C@H]1C(=O)N2CCC[C@H]2[C@]2(O)O[C@](NC(=O)[C@@H]3C=C4c5cccc6[nH]c(Br)c(c56)CC4N(C)C3)(C(C)C)C(=O)N12 (some centres undefined) was read as KCNK3 inh inactive, KCNQ1 inh 6*, KCNK9 block inactive, hERG rescue -10, Kir21 inh 1.6 and KCNQ1 pot inactive.
Screening CCN1C(=O)/C(=C/c2ccc(N3CCCC3)cc2)NC1=S returned KCNK3 inh inactive, KCNQ1 inh 12*, KCNK9 block inactive, hERG rescue -11, Kir21 inh -5.8 and KCNQ1 pot inactive.
`C#CCn1cc(/C=N/Nc2nc3ccccc3[nH]2)c2ccccc21` gave KCNK3 inh inactive, KCNQ1 inh inactive, KCNK9 block inactive, hERG rescue -17, Kir21 inh -6.4* and KCNQ1 pot inactive.
Screening O=C1C=C(c2ccc(Cl)nc2)C[C@@H](c2ccc3c(c2)OCO3)C1 returned KCNK3 inh inactive.
`CCn1c(SCC(=O)NC(C)c2ccccc2)nc2ccccc21` (centres undefined) gave KCNK3 inh inactive, KCNQ1 inh inactive, KCNK9 block inactive, hERG rescue -9, Kir21 inh -3.4 and KCNQ1 pot inactive.
Cc1ccc(C(=O)N(C)Cc2ccc(N3CCOCC3)cc2)cc1S(=O)(=O)NCc1ccccc1 was read as KCNK3 inh inactive.
Screening O=C(NCCc1nnc2ccc(N3CCCC3)nn12)c1ccccc1 returned KCNK3 inh inactive, KCNQ1 inh inactive, KCNK9 block inactive, hERG rescue -10, Kir21 inh 0.5 and KCNQ1 pot inactive.
For CNC(=O)NC(=O)COC(=O)c1ccccc1OCc1ccccc1 the results were KCNK3 inh inactive, KCNQ1 inh inactive, KCNK9 block inactive, hERG rescue 8.3*, Kir21 inh 0.81 and KCNQ1 pot inactive.
Screening Cc1cc(C=C2C(=O)c3ccccc3C2=O)c(C)n1-c1ccc(Cl)cc1 returned KCNK3 inh inactive, KCNQ1 inh inactive, KCNK9 block -7*, hERG rescue -9, Kir21 inh 1.8 and KCNQ1 pot inactive.
NC(=S)N=Nc1c(O)n(Cc2ccccc2)c2ccccc12 was read as KCNK3 inh inactive, KCNQ1 inh inactive, KCNK9 block inactive, hERG rescue -4, Kir21 inh 3.2 and KCNQ1 pot inactive.
Screening CCN(Cc1ccccc1)Cc1nnnn1Cc1ccccc1 returned KCNK3 inh inactive, KCNQ1 inh inactive, KCNK9 block inactive, hERG rescue -12, Kir21 inh -6.9* and KCNQ1 pot inactive.
`CCCCOc1ccc(Br)cc1/C(C)=N/NC1=NCCN1` gave KCNK3 inh inactive, KCNQ1 inh inactive, KCNK9 block inactive, hERG rescue -24, Kir21 inh -8.1* and KCNQ1 pot inactive.
Oc1ccccc1CN1CCN(C(O)(c2ccccc2)c2ccccc2)CC1 was read as KCNK3 inh inactive, KCNQ1 inh inactive, KCNK9 block inactive, hERG rescue -10, Kir21 inh -7.3* and KCNQ1 pot inactive.
`COc1ccc(-c2csc3ncnc(N4CCN(S(=O)(=O)c5cccc(C(F)(F)F)c5)CC4)c23)cc1` gave KCNK3 inh inactive, KCNQ1 inh inactive, KCNK9 block -7.1*, hERG rescue -12, Kir21 inh 1.6 and KCNQ1 pot inactive.
`O=C(C1CCN(S(=O)(=O)c2ccccc2)CC1)N1CCC1` gave KCNK3 inh inactive.

Source: PubChem (Johns Hopkins Ion Channel Center)
